Screening results from PubChem.
OX1R antag-1: antagonists of human orexin 1 receptor (OX1R) | OX1R-expressing cells, FRET antagonist read-out | inhibition, % at 6.6 µM | hit rate 1.8% among 330,000 | AID 485270, 2010; in the data active means inhibition mostly above about 38%, no sharp cut-off; inactive means mostly below about 40%
Target sequence (O43613 whole entry, looked up): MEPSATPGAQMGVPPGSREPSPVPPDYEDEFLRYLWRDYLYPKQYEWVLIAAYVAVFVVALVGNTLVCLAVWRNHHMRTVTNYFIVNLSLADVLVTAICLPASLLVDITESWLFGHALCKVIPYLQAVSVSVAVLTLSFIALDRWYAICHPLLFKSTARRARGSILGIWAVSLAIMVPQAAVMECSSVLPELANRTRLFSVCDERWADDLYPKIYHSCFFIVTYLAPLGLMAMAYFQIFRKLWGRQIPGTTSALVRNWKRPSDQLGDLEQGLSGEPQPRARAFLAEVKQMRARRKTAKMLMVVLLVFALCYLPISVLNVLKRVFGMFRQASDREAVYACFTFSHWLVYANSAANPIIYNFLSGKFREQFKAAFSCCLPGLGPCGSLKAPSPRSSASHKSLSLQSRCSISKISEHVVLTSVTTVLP
OX1R antag-2: OX1R (HCRTR1) antagonists, primary screen, fluorescence, CHO/OX1R cells, Fluo-8 calcium, orexin A. inhibition, % at 5 µM. hit rate 0.43% among 330,000. Fluo-8 calcium fluorescence. Orexin/Hypocretin receptor type 1 (Homo sapiens), O43613;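 active means inhibition above its plate's threshold, mean inhibition of all tested compounds on the plate plus 3 SD, cut at about 37% in these data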
GalR3 antagonist: GalR3 antagonists in HEK293 cells, primary screen, cell-based, fluorescence readout; hit rate 0.44% among 360,000; inhibition, % at 3 µM; Galanin receptor type 3 (Homo sapiens), O60755; HEK293 GalR3-CNG cAMP membrane potential fluorescence; galR3 body fused to GalR1 C-terminus;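 active means inhibition above the screen-wide average plus 3 SD, cut at about 13% in these data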;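 further: forskolin and galanin both at EC90 stimulate the cells; cAMP rise reported by CNG channel membrane potential dye signal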
GPR7 antagonist: GPR7 receptor antagonists, primary screen, cell-based, fluorescence, single concentration. Neuropeptides B/W receptor type 1 (Homo sapiens), P48145. hit rate 1.1% among 290,000. GPR7-expressing cells, fluorescence antagonist assay. inhibition, % at 4.4 µM; in the data active means inhibition above about 16%, passing the limit was not always enough;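 further: cells stimulated with the agonist NPW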
Target sequence (P48145 whole entry, looked up): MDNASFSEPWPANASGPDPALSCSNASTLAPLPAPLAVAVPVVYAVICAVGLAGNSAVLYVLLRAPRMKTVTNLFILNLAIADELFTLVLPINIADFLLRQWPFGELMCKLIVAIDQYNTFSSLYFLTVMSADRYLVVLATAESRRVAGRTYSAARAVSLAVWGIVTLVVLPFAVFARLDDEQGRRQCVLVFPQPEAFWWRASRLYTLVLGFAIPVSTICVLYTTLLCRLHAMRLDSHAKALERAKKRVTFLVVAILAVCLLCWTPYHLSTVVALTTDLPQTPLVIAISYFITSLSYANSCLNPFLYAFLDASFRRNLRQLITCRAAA
CHO parental Ca: ATP-evoked calcium signal inhibitors, parental CHO, primary screen, counter-screen for OX1R antagonist project, cell-based, fluorescence, Fluo-8 calcium dye; parental CHO-K1, ATP-induced calcium, Fluo-8 fluorescence; inhibition, % at 5.6 µM; hit rate 0.63% among 330,000;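 active means inhibition above that plate's mean sample inhibition plus 3 SD, cut at about 26% in these data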
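Material – parental CHO cells · Reagent – ATP stimulus · Compound – single nominal dose of 5.6 µM per compound · Detection – Fluo-8 fluorescence · Read-out basis – percent inhibition of calcium signal · Controls – ATP-challenged DMSO wells low, unchallenged DMSO wells high · Repeats – no replicates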
Of the large screens only hits and unclear results are named; the others gave an inactive call. Only some compounds are listed: those with a hit (about 3.1% of all), similar ones and a draw of the others.

O=C(CC1CCCC1)N[C@@H](Cc1cccnc1)C(=O)N1CCC[C@H]1C(=O)NCCc1ccccc1Cl	none (no result: OX1R antag-1, OX1R antag-2, GPR7 antagonist, CHO parental Ca)
CS(=O)(=O)c1ccc2nc(NC(=O)CN3C(=O)NC4(CCCC4)C3=O)sc2c1	none
N#Cc1c(NC(=O)c2ccc(Cn3cc(Br)cn3)o2)sc2c1CCCCC2	none
Cn1c(=O)c2c(ncn2Cc2ccc(O)c([N+](=O)[O-])c2)n(C)c1=O	none (no result: OX1R antag-1, OX1R antag-2, GPR7 antagonist, CHO parental Ca)
CC(C)/C=C/CN1CCC(Oc2ccc(C(=O)N3CCCC3)cc2)CC1	none
O=C1c2cccc3cc([N+](=O)[O-])cc(c23)C(=O)N1CC1CCCO1 (stereo not given)	OX1R antag-1 60
Cn1c(=O)c2c(nc(Br)n2Cc2ccccc2Cl)n(C)c1=O	GPR7 antagonist 19
O=C(NNC(=O)c1cccc([N+](=O)[O-])c1)c1ccncc1	OX1R antag-1 46
O=C(CSc1nnc(-c2ccccc2Cl)n1Cc1ccco1)Nc1ccc2c(c1)OCCO2	OX1R antag-1 71.2
O=C1NC[C@H](c2ccccc2)OC(=O)[C@@H](Cc2ccc(F)cc2)C/C=C\C[C@H]1CC(=O)N(CCO)Cc1ccccc1	OX1R antag-1 56.2 (no result: GPR7 antagonist)
O=C(Nc1ccc2c(c1)N(S(=O)(=O)c1cccs1)CCC2)c1c(F)cccc1Cl	OX1R antag-1 54.8 (no result: GPR7 antagonist)
Cc1ccc(CNC(=O)c2ccc(NC(=O)CCS(=O)(=O)c3cccs3)cc2)cc1	CHO parental Ca 98
Cc1[nH]n(-c2ccc([N+](=O)[O-])cc2)c(=O)c1C=NCCN1CCN(C(=O)C(C)C)CC1	CHO parental Ca 27
CCOC(=O)c1ccccc1OC(=O)CS(=O)c1ccccc1[N+](=O)[O-] (stereo not given)	none
Cc1cc(OCC(=O)Nc2cccc(S(=O)(=O)N3CCCC3)c2)ccc1Cl	none (no result: OX1R antag-1, OX1R antag-2, GPR7 antagonist, CHO parental Ca)
Cc1c(C)c2ccc(O)c(CN3CCN(C)CC3)c2oc1=O	none (no result: OX1R antag-1, OX1R antag-2, CHO parental Ca)
CC(=O)N1CCc2cc(N=NC3=C(O)CC(C)(C)CC3=O)ccc21	OX1R antag-1 56
O=C1c2ccc([N+](=O)[O-])cc2C(=O)N1CNc1ccccn1	OX1R antag-1 61.3
CNc1nnc(Sc2ncccc2[N+](=O)[O-])s1	OX1R antag-1 48
Nc1[nH]c(C(=O)c2ccc(Br)cc2)c(-c2ccc(Cl)cc2Cl)c1C(=O)NCCc1c[nH]c2ccccc12	none (no result: OX1R antag-1, OX1R antag-2, GPR7 antagonist, CHO parental Ca)
Cc1nc2cc(C(=O)NCc3cccnc3)ccc2n1-c1ccc(F)cc1F	none
CC1(C)Cc2c(sc(NC(=O)COc3cccc4ccccc34)c2C#N)C(C)(C)N1	CHO parental Ca 82
CNC(=O)c1nc(C)n(-c2ccc([N+](=O)[O-])cc2)n1	none
COC(C/C=C/[C@@H](O)[C@H](C)OCc1ccccc1)OC	none (no result: GPR7 antagonist)
O=C(N/N=C/c1ccc([N+](=O)[O-])s1)c1ccncc1	OX1R antag-1 72 (no result: GalR3 antagonist)
CCCCn1nnnc1C1(C)CCC(=O)N1CC(F)(F)F (stereo not given)	none (no result: OX1R antag-1, OX1R antag-2, GPR7 antagonist, CHO parental Ca)
CC(C)Nc1nc(NC(C)C)nc(N(C)N)n1	CHO parental Ca 100
CN(C(=O)COC(=O)c1ccccc1NCc1ccco1)c1c(N)n(Cc2ccccc2)c(=O)[nH]c1=O	OX1R antag-1 64 (no result: GPR7 antagonist)
CCCOc1ccc(CNC(=O)Cc2cccs2)cc1	none
O=C(Nc1ccc(C2=NCCN2)cc1)c1ccc(C(=O)Nc2ccc(C3=NCCN3)cc2)c([N+](=O)[O-])c1	OX1R antag-1 38.4
c1ccc(Cc2cnc(N3CCN(Cc4csc5ccccc45)CC3)nc2)cc1	none (no result: OX1R antag-1, OX1R antag-2, GPR7 antagonist, CHO parental Ca)
COc1ccccc1C(=O)NC(=Nc1nc2ccccc2o1)NC(=O)c1ccccc1OC	OX1R antag-1 36, OX1R antag-2 82, CHO parental Ca 48
OCCNc1nc(-c2ccccc2)nc2c1oc1ccccc12	OX1R antag-1 40
O=Cc1c(-[n+]2ccccc2)nc([O-])n1-c1ccccc1	none
CCCCC#Cc1ccccc1COC[B-](F)(F)F	none (no result: OX1R antag-1, OX1R antag-2, GPR7 antagonist, CHO parental Ca)
O=[N+]([O-])c1cc(Br)c(O)c(C=Nc2ccc(N3CCOCC3)cc2)c1	OX1R antag-1 65.8
COC(=O)c1sc(S(=O)(=O)NC(Cc2ccccc2)C(=O)O)c(C(=O)OC)c1C (stereo not given)	OX1R antag-1 32 (no result: GPR7 antagonist)
CCN1C(=O)[C@H]2[C@@H](c3ccc(-c4ccc(OC)cc4)cc3)N[C@@](C)(C(=O)OC)[C@H]2C1=O	none (no result: GPR7 antagonist)
N#Cc1ccc(OS(=O)(=O)c2ccc(-c3ccon3)s2)cc1	CHO parental Ca 34
Cc1ccccc1CNC(=O)c1ccccc1N(C)S(=O)(=O)c1ccccc1	none
Cc1ccccc1Cn1c(=N)n(CC(O)c2ccco2)c2ccccc21 (stereo not given)	none
CCn1c(SCc2cccc(F)c2)nnc1-c1cccnc1	GPR7 antagonist 18.6
CC(=O)c1ccc(N2CCN(CC(O)COC(c3ccccc3)c3ccccc3C)CC2)cc1 (stereo not given)	none
COC(=O)[C@]12C[C@H](CC(=O)NCC34CC5CC(CC(C5)C3)C4)C(=O)N(Cc3ccccc3)C1=C[C@H](C(C)(C)C)O[C@@H]2C	none (no result: OX1R antag-1, OX1R antag-2, GPR7 antagonist, CHO parental Ca)
O=C(NCc1ccco1)c1ccc2c(c1)OCCO2	none
Cn1c(=O)oc2cc(S(=O)(=O)N3CCC(C(=O)NCCc4ccccc4)CC3)ccc21	CHO parental Ca 41.4
CC(=O)C1=C(C)OC(N)=C(C#N)C1c1cccc([N+](=O)[O-])c1 (stereo not given)	GPR7 antagonist 32.9
O=C(N/N=C/c1cccnc1)c1ccc([N+](=O)[O-])cc1Cl	OX1R antag-1 34.9
CCCn1c(SCC(=O)Nc2ccc(F)c(Cl)c2)nc(O)cc1=O	CHO parental Ca 30.5 (no result: GPR7 antagonist)
CCN(CC)c1nc2ccccc2n(Cc2cccc(OC)c2)c1=O	none
COC(=O)[C@]12C[C@H](CC(=O)N3CCN(C(=O)c4ccco4)CC3)C(=O)N(Cc3ccccc3)C1=C[C@H](C(C)C)O[C@@H]2C1CC1	none (no result: OX1R antag-1, OX1R antag-2, GPR7 antagonist, CHO parental Ca)
O=C(NC(=S)Nc1cccc([N+](=O)[O-])c1)C1CCCC1	GPR7 antagonist 20
Cc1cc(N2CCN(C(=O)OC(C)(C)C)C[C@H]2C)ccc1Br	none (no result: OX1R antag-1, OX1R antag-2, GPR7 antagonist, CHO parental Ca)
Cc1ccnc(SC2CC(=O)N(c3ccc(F)cc3)C2=O)n1 (stereo not given)	none
CSc1nc2c(c(=O)n1C)SC(C)C2 (stereo not given)	none (no result: GalR3 antagonist)
N#C/C(=C\c1ccccn1)c1nc2ccccc2s1	OX1R antag-2 57, GPR7 antagonist 21, CHO parental Ca 45
CCC(C)NC(=O)C1(O)c2ccccc2NC(=O)N1c1ccc(C)c(C)c1 (stereo not given)	none
CCn1cc(/C=C/c2cc[n+](C)cc2)c2ccccc21	OX1R antag-1 45
O=C(O)CCCNc1cc(N2CCN(C(=O)c3ccco3)CC2)c2noc3c2c1C(=O)c1ccccc1-3	OX1R antag-1 57.6
